hERG protect: compounds protecting human hERG from proarrhythmic drug block; Q12809; CHO-hERG, FluxOR thallium flux, dofetilide IC70 present; activation (rescue from dofetilide block), less the hit threshold, % at 10 µM; actives 0.51% (n = 310,000); AID 1511;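 active = activation above the mean of controls blocked by dofetilide plus 5 SD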;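 also: thallium influx through hERG after potassium depolarization seen as dye fluorescence rise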
Target sequence (Q12809 whole entry, looked up): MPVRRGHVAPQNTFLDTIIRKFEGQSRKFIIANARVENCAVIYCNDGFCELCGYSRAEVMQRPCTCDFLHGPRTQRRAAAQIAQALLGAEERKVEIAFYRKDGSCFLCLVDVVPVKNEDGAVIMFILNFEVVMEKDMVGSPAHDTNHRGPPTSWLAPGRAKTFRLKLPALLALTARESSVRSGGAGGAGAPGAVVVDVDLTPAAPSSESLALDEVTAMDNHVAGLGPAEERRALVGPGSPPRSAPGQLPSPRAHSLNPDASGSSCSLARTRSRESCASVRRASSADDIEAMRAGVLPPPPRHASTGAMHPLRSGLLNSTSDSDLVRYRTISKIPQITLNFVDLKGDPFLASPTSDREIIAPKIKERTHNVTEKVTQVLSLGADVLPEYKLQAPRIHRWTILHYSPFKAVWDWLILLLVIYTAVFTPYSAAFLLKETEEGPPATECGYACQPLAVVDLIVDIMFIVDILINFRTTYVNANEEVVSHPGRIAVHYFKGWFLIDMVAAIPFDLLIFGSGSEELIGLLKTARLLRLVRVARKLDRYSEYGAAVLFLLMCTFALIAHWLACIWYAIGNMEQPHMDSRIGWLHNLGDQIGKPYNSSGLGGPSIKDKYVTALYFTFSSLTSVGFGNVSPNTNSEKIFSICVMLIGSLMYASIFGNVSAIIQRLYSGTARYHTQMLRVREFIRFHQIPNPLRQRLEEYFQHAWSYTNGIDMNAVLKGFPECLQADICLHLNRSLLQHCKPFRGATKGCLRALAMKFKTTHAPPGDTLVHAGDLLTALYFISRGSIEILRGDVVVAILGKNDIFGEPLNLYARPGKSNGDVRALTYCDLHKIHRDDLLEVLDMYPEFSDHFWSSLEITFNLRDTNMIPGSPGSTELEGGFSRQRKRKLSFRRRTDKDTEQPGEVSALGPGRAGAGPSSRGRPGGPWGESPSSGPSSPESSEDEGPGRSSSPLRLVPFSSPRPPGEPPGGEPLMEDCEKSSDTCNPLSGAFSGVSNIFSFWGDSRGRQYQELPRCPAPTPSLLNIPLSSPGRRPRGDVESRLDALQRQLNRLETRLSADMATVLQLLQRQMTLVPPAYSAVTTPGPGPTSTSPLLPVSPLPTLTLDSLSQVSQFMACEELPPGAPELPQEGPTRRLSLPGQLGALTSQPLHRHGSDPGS
KCNK3 inh: human KCNK3 channel inhibition, primary screen; CHO-KCNK3 thallium flux, FluxOR fluorescence; hits give low values; B-score at 10 µM; actives 0.84% (n = 340,000); AID 602410;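 active = B-score under library mean minus 4 SD, starting fluorescence ratio at most library mean plus 5 SD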;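 also: more negative B-score means stronger inhibition of thallium flux through KCNK3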
KCNK9 block: human KCNK9 channel inhibition. Q9NPC2. B-score at 10 µM. HEK293 KCNK9, FluxOR thallium flux fluorescence; hits give low values. actives 1.2% (n = 310,000). AID 488922;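 active = ratio B-score over 3 SD below the library mean, with starting fluorescence within 5 SD of its mean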;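 also: negative B-score means less thallium flux so channel inhibition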
KCNQ1 block: human KCNQ1 channel inhibition. P51787. CHO-K1 KCNQ1, FluxOR thallium flux fluorescence; hits give high values. B-score at 10 µM. actives 1.3% (n = 310,000). AID 2642;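 active = compounds whose thallium flux B-score, printed positive for inhibition, exceeds three library SD while starting fluorescence stays within three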;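 also: channel opened by potassium depolarization with thallium stimulus after 20 min compound exposure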
Kir21 inh: inhibitors of mouse Kir2.1 inward-rectifier potassium channel | AID 1672 | actives 0.85% (n = 310,000) | HEK293-Kir2.1, FluxOR thallium flux fluorescence; hits give low values | P35561 | B-score at 10 µM;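 active = fluorescence ratio B-score at or below minus 3 SD of library scores, with starting-brightness B-score within 2 SD, cut at about -4.2 in these data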;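 also: channel flux triggered by added potassium and thallium sulfate stimulus; B-score of peak minus minimum fluorescence over baseline after thallium stimulus; more negative B-score means stronger Kir2.1 block with less thallium influx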
KCNQ1 pot: potentiates or activates the human KCNQ1 potassium channel. actives 0.35% (n = 310,000). P51787. B-score at 10 µM. CHO-K1 KCNQ1, thallium flux FluxOR fluorescence; hits give high values;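 active = fluorescence ratio B-score, a plate-corrected score, at least three library SD, with initial intensity B-score within 5 SD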
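Assay system: CHO-K1 cells stably expressing KCNQ1; Medium: assay buffer with matched DMSO; Also added: K+/Tl+ depolarizing stimulus; Dosing: single dose; Timing: dye 90 min, compound 20 min, room temperature; Measured by: kinetic FluxOR thallium fluorescence, 10-s 1-Hz baseline, 110-s post-stimulus read; Read-out: peak-minus-minimum fluorescence over initial fluorescence, negative-control normalized, B-scored.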
* hit, by the source's call; i = inactive; / = no result shown. This is a sample that favours compounds with a hit; in the whole collection about 3.7% have one here.

SMILES	hERG protect	KCNK3 inh	KCNK9 block	KCNQ1 block	Kir21 inh	KCNQ1 pot
COc1ccccc1C(=O)NNC(=O)c1ccc(Br)o1	-4	i	i	i	0.02	i
CN(Cc1ccccc1)C1=CC(=[N+]2CCCCC2)CC(C)(C)C1	-20	i	i	6*	-2.7	i
C/C(=N\NC(=O)c1cc(C)nc2ccccc12)c1cccc(Cl)c1	-14	i	i	i	-0.93	i
O=C(Nc1nc(-c2cccs2)cs1)c1ccc(S(=O)(=O)N2CCCCC2)cc1	-7	i	i	6*	-0.2	i
Cc1cc(/C=C2\NC(=O)N(Cc3ccc(Cl)cc3)C2=O)c(C)n1C	/	i	/	/	/	/
COc1ccccc1CCC(=O)OCC(=O)NC1CCCC1	-11	i	i	i	-1.2	i
CC(C)N1C(=S)SC(C)(C)C1n1oc(=O)n(-c2cccc(Cl)c2)c1=O (stereo unspecified)	-2	i	i	i	0.54	i
CCN(CC)c1ccc(/C=N/NC(=O)c2nnn(-c3nonc3N)c2C(C)C)c(O)c1	-18	i	i	7*	-1.8	i
Cc1c(O)ccc(/C(Cc2ccc3ccccc3n2)=N\N)c1O	-8	i	-7.9*	i	0.36	i
N=c1ncn(Cc2ccccc2)c2nc(SCCOc3ccccc3)[nH]c12	-5	i	i	i	-1.6	9*
CCOc1cc(C(=O)Nc2ccncc2)cc(OCC)c1OCC	-10	i	i	i	0.63	i
COc1ccccc1NC(=O)C1=C(C)NC2=C(C(=O)CC(c3ccc(OC)c(OC)c3)C2)C1c1coc2ccccc2c1=O (stereo unspecified)	-15	i	i	i	-0.67	i
CSc1ccc(CN2CCCC(CO)(Cc3ccccc3)C2)cc1 (stereo unspecified)	-14	i	i	i	-4.5*	i
CCCCNC(=O)C(=O)N/N=C/c1ccc(OCc2ccccc2)cc1	0	i	i	i	-0.01	i
Nc1cc(=O)[nH]c(SCc2ccc(Cl)cc2Cl)n1	-7	i	i	i	0.12	i
CC(C)Cn1c(N)c(C(=O)COC(=O)c2ccc(O)cc2O)c(=O)n(C)c1=O	-10	i	i	i	-1.5	i
CCN(CC)CCCNC(=O)c1cn(-c2cccc(OC)c2)c(=O)c2ccccc12	5.0*	i	i	i	-0.5	i
CCOC(=O)CN1C(c2ccc(O)cc2)Nc2ccc(Br)cc2C1c1ccccc1 (stereo unspecified)	-7	i	-7.5*	i	0.02	i
CCOC(=O)C1=C(COC(=O)c2cc(Br)c(Br)s2)NC(=O)NC1C (stereo unspecified)	-20	i	i	i	-0.21	i
COc1ccc(S(=O)(=O)NCCSCc2cccc(C)c2)cc1Br	-1	i	i	i	-0.85	i
Cc1c(F)cccc1NS(=O)(=O)c1ccc(N2CCCC2=O)cc1	/	i	/	/	/	/
C[C@H](NS(=O)(=O)c1ccc2c(c1)OCCCO2)C(=O)N1CCN(Cc2ccc(C#N)cc2)CC1	/	i	/	/	/	/
CCC1Oc2ccccc2N(CC(=O)NCCN2C(C)CCCC2C)C1=O (stereo unspecified)	7.2*	i	i	i	1.5	i
COc1ccc(S(=O)(=O)NCCSc2ccc(C)cc2)cc1OC	-5	i	i	i	-5.2*	i
CN(C)CCNc1ncnc2oc(-c3ccccc3)c(-c3ccccc3)c12	-7	i	i	i	-4.7*	i
SMILES	hERG protect	KCNK3 inh	KCNK9 block	KCNQ1 block	Kir21 inh	KCNQ1 pot
CC1CCC(n2c(=S)[nH]c3ccccc3c2=O)CC1 (stereo unspecified)	18*	i	i	i	-2.2	56*
O=C(c1ccco1)N1CCN(CCOCCOc2cccc3ccccc23)CC1	-15	i	i	i	1.6	i
CC1CCN(CCOc2ccc(OCc3ccccc3)cc2)CC1	-12	i	i	i	-7.1*	i
CCc1cccc(NC(=O)C2CCCN(c3ncnc4c3nc3n4CCCCC3)C2)c1 (stereo unspecified)	-14	i	i	i	-0.16	i
COc1cccc2sc(Nc3nc(-c4ccccn4)cs3)nc12	24*	i	-6.9*	i	-0.65	33*
CC(C(Sc1ccccc1N)c1ccccc1)[N+](=O)[O-] (stereo unspecified)	-10	i	i	i	-7.2*	i
COC(=O)C1=C(C)N(Cc2ccccc2)C(=NCCCCO)N[C@H]1CCc1ccccc1	-13	i	i	i	-5.1*	i
Cc1ccc(C)c(OCCC(=O)Nc2ccc(S(=O)(=O)N3CCCC3)cc2)c1	/	i	/	/	/	/
O=C(CCNC(=O)c1ccc([N+](=O)[O-])cc1)NC1CCCc2ccccc21 (stereo unspecified)	/	i	/	/	/	/
O=S(=O)(c1ccc2c(c1)OCCO2)N1CCN(c2ncnc3sccc23)CC1	-14	i	i	6*	1.4	i
CCc1c(C)nc(N2CCN(c3cccc(OC)c3)CC2)[nH]c1=O	-2	i	i	i	-0.02	i
O=C(Nc1ccccc1)C1=C[C@@H](C2CCCCC2)C[C@@H](OCCCCO)O1	-7	i	i	i	1.9	i
CCCCOc1ccccc1N	5.9*	i	i	i	0.32	i
Cc1cc(=O)oc2cc(NC(=O)COc3ccccc3[N+](=O)[O-])ccc12	/	i	/	/	/	/
O=S(=O)(Cc1ccccc1)C(CCCc1ccccc1)S(=O)(=O)Cc1ccccc1	/	i	/	/	/	/
NNc1nc(Nc2ccc([N+](=O)[O-])cc2)nc(N2CCCCCC2)n1	-5	i	i	6*	-0.97	i
O=C(c1cccc(S(=O)(=O)N2CCc3ccccc32)c1)N1CCc2ccccc2C1	/	-9.4*	/	/	/	/
CCCCCCn1c2c(c(=N)c3c1CCC3)CCC2	-26	i	i	6*	-0.68	i
CSc1nc(-c2ccc(C)cc2)[nH]c1S(=O)(=O)c1ccccc1	-5	i	i	i	-1.6	i
O=C(Cc1ccccc1[N+](=O)[O-])OCC(=O)N1CCN(c2ccccc2)CC1	-14	i	i	i	-2.2	i
CC(C)(C)c1ccc(Oc2ccc(N)cn2)cc1	-1	i	i	i	-0.2	21*
CCN(CC(=O)Nc1ccc(OC)cc1)C(=O)Cc1ccsc1	/	i	/	/	/	/

Screens deposited in PubChem by Johns Hopkins Ion Channel Center.
